Experimental data as given in ChEMBL document CHEMBL2380254, “Optimization of tocotrienols as antiproliferative and antimigratory leads” (Eur J Med Chem, 2013).

Columns and labels:
Format in all cases: functional
SF-539 = assay: Growth inhibition of human SF539 cells assessed as cell growth at 10 uM after 48 hrs by sulforhodamine B assay; conditions: SF-539, 48 h, read-out: Activity
Summary of the method: (§1)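 Single-dose NCI-60 screen: adherent cells in RPMI 1640 with 5% FBS were exposed to 10 µM for 48 h at 37 °C after a 24 h preincubation. They were fixed in situ with cold TCA (10% final), stained with 0.4% SRB in 1% acetic acid, solubilized in 10 mM Tris base, and read at 515 nm. Percent growth was taken relative to time-zero and control plates.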

DU-145 = assay: Growth inhibition of human DU145 cells after 48 hrs by sulforhodamine B assay; conditions: DU-145, 48 h
Summary of the method: (§2)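 NCI-60 screen: cells in RPMI 1640 with 5% FBS and 2 mM glutamine, 5000–40,000 cells/well, preincubated 24 h. Five concentrations (10-fold dilutions; 100 to 0.001 µM) applied for 48 h at 37 °C. TCA fixation, SRB stain, absorbance at 515 nm. Time-zero plates included; GI50 where 100×(T−T0)/(C−T0)=50.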

NCI-H322M [1] = assay: Growth inhibition of human NCI-H322M cells assessed as cell growth at 10 uM after 48 hrs by sulforhodamine B assay; conditions: read-out: Activity; summary of the method: as §1
RXF 393 = assay: Growth inhibition of human RXF393 cells after 48 hrs by sulforhodamine B assay; conditions: RXF 393, 48 h
Summary of the method: (§3)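 NCI-60 panel cells grown in RPMI 1640 with 5% FBS and 2 mM L-glutamine, seeded at 5000–40,000 cells/well and preincubated 24 h. Five 10-fold dilutions (0.001–100 µM) from DMSO stocks were added for 48 h at 37 °C. Adherent cells were fixed with cold TCA (10% final) for 60 min at 4 °C, stained with 0.4% SRB, and read at 515 nm. GI50 was set where 100×(T−T0)/(C−T0)=50.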

BT-549 = assay: Growth inhibition of human BT549 cells after 48 hrs by sulforhodamine B assay; conditions: BT-549, 48 h; summary of the method: as §2
T47D = assay: Growth inhibition of human T47D cells after 48 hrs by sulforhodamine B assay
Summary of the method: (§4)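 NCI-60 five-dose screen. Cells were grown in RPMI 1640 with 5% FBS and 2 mM L-glutamine, plated at 5000–40,000 cells/well and incubated 24 h before dosing, with T0 plates TCA-fixed. DMSO stocks were diluted to doses of […] and exposed 48 h at 37 °C, 5% CO2. Cells were fixed with cold TCA (final 10%, 60 min, 4 °C), stained with 0.4% SRB in 1% acetic acid for 10 min, solubilized in 10 mM trizma base and read at 515 nm. GI50 is where 100×(T−T0)/(C−T0)=50.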

K562 = assay: Growth inhibition of human K562 cells assessed as cell growth at 10 uM after 48 hrs by sulforhodamine B assay; conditions: K562, 48 h, read-out: Activity
Summary of the method: (§5)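 NCI-60 single-dose screen at 10 µM: cells in RPMI 1640 with 5% FBS, preincubated 24 h, then exposed 48 h at 37 °C. TCA fixation (16% final for suspension cells), SRB staining, absorbance 515 nm. Percent growth relative to time-zero and untreated control plates; negative values indicate cell kill.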

HOP-92 = assay: Growth inhibition of human HOP92 cells after 48 hrs by sulforhodamine B assay; conditions: HOP-92, 48 h; summary of the method: as §2
PC-3 [2] = assay: Growth inhibition of human PC3 cells assessed as cell growth at 10 uM after 48 hrs by sulforhodamine B assay; conditions: PC-3, 48 h, read-out: Activity; summary of the method: as §1
MDA-MB-468 = assay: Growth inhibition of human MDA-MB-468 cells after 48 hrs by sulforhodamine B assay; conditions: MDA-MB-468, 48 h; summary of the method: as §3
SF-295 = assay: Growth inhibition of human SF295 cells assessed as cell growth at 10 uM after 48 hrs by sulforhodamine B assay; conditions: SF-295, 48 h, read-out: Activity; summary of the method: as §1
LOX IMVI = assay: Growth inhibition of human LOXIMVI cells assessed as cell growth at 10 uM after 48 hrs by sulforhodamine B assay; conditions: read-out: Activity; summary of the method: as §5
UO-31 = assay: Growth inhibition of human UO31 cells assessed as cell growth at 10 uM after 48 hrs by sulforhodamine B assay; conditions: UO-31, 48 h, read-out: Activity
Summary of the method: (§6)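 Single-dose NCI-60 test at 10 µM. Cells were grown in RPMI 1640 with 5% FBS and 2 mM L-glutamine, preincubated 24 h, with T0 plates TCA-fixed. Exposure was 48 h at 37 °C, 5% CO2. Cells were fixed with cold TCA (final 10%, 4 °C, 60 min), stained with SRB and read at 515 nm. Percent growth was taken relative to T0 and untreated control; negative values denote cell kill.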

NCI-H522 [3] = assay: Growth inhibition of human NCI-H522 cells after 48 hrs by sulforhodamine B assay; conditions: NCI-H522, 48 h; summary of the method: as §3
OVCAR-4 = assay: Growth inhibition of human OVCAR4 cells after 48 hrs by sulforhodamine B assay; conditions: OVCAR-4, 48 h; summary of the method: as §3
NCI-H23 [4] = assay: Growth inhibition of human NCI-H23 cells assessed as cell growth at 10 uM after 48 hrs by sulforhodamine B assay; conditions: NCI-H23, 48 h, read-out: Activity; summary of the method: as §1
SN12C [5] = assay: Growth inhibition of human SN12C cells after 48 hrs by sulforhodamine B assay; summary of the method: as §4
NCI-H322M [6] = assay: Growth inhibition of human NCI-H322M cells after 48 hrs by sulforhodamine B assay; summary of the method: as §3
[7] = Growth inhibition of human Hs 578T cells assessed as cell growth at 10 uM after 48 hrs by sulforhodamine B assay; conditions: read-out: Activity; summary of the method: as §5
KM12 = assay: Growth inhibition of human KM12 cells assessed as cell growth at 10 uM after 48 hrs by sulforhodamine B assay; conditions: KM12, 48 h, read-out: Activity; summary of the method: as §5
NCI-H522 [8] = assay: Growth inhibition of human NCI-H522 cells assessed as cell growth at 10 uM after 48 hrs by sulforhodamine B assay; conditions: NCI-H522, 48 h, read-out: Activity; summary of the method: as §1
PC-3 [9] = assay: Growth inhibition of human PC3 cells after 48 hrs by sulforhodamine B assay; conditions: PC-3, 48 h; summary of the method: as §3
MOLT-4 = assay: Growth inhibition of human MOLT4 cells assessed as cell growth at 10 uM after 48 hrs by sulforhodamine B assay; conditions: MOLT-4, 48 h, read-out: Activity
Summary of the method: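 Single 10 µM dose applied to suspension cells in RPMI 1640 with 5% FBS and 2 mM L-glutamine for 48 h at 37 °C. Settled cells were fixed with 80% TCA (16% final), stained with SRB, and read at 515 nm. Percent growth was calculated against time-zero and untreated control optical densities.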

NCI-H23 [10] = assay: Growth inhibition of human NCI-H23 cells after 48 hrs by sulforhodamine B assay; conditions: NCI-H23, 48 h; summary of the method: as §3
SN12C [11] = assay: Growth inhibition of human SN12C cells assessed as cell growth at 10 uM after 48 hrs by sulforhodamine B assay; conditions: read-out: Activity; summary of the method: as §6
[12] = Growth inhibition of human HCC2998 cells after 48 hrs by sulforhodamine B assay; conditions: HCC 2998, 48 h; summary of the method: as §2

Row | SMILES | growth at 10 µM (SF-539) | GI50 (DU-145) | growth at 10 µM (NCI-H322M [1]) | GI50 (RXF 393) | GI50 (BT-549) | GI50 (T47D) | GI50 (HOP-92) | growth at 10 µM (PC-3 [2]) | GI50 (MDA-MB-468) | growth at 10 µM (SF-295) | growth at 10 µM (LOX IMVI) | growth at 10 µM (UO-31) | GI50 (NCI-H522 [3]) | GI50 (OVCAR-4) | growth at 10 µM (NCI-H23 [4]) | GI50 (SN12C [5]) | GI50 (NCI-H322M [6]) | growth at 10 µM (KM12) | growth at 10 µM (NCI-H522 [8]) | GI50 (PC-3 [9]) | further results
1 | CC(C)=CCC/C(C)=C/CC/C(C)=C/CC[C@]1(C)CCc2c3c(cc(C)c2O1)OCN(CCCCCO)C3 | 95% | 6.28 µM | 16.8% | 1.94 µM | 7.34 µM | 6.17 µM | 5.42 µM | 63.7% | 4.14 µM | 103% | -0.88% | 50.4% | 7.08 µM | 5.68 µM | 92.9% | 5.56 µM | 6.35 µM | 13% | 4.69% | 5.71 µM | growth at 10 µM (K562): -35%; growth at 10 µM [7]: 36.6%; growth at 10 µM (MOLT-4): -1.68%; GI50 (NCI-H23 [10]): 6.67 µM; growth at 10 µM (SN12C [11]): 67.4%; GI50 [12]: 2.53 µM
2 | COc1ccc(CCN2COc3cc(C)c4c(c3C2)CC[C@@](C)(CC/C=C(\C)CC/C=C(\C)CCC=C(C)C)O4)cc1OC | 88.8% | 1.94 µM | 4.19% | 1.36 µM | 1.97 µM | 1.94 µM | 1.55 µM | 62.1% | 1.46 µM | 99.2% | -77.7% | 51.2% | 2.08 µM | 1.63 µM | 50.7% | 1.63 µM | 2.71 µM | -82.6% | -45.8% | 1.87 µM | growth at 10 µM (K562): 3.17%; growth at 10 µM (MOLT-4): 0.05%; GI50 (NCI-H23 [10]): 1.85 µM; growth at 10 µM (SN12C [11]): 37%; GI50 [12]: 1.48 µM
3 | CC(C)=CCC/C(C)=C/CC/C(C)=C/CC[C@]1(C)CCc2c3c(cc(C)c2O1)OCN(CCCCCCO)C3 | 28.3% | 1 µM | -61% | 0.546 µM | 6.15 µM | 1.76 µM | 1.05 µM | -31.4% | 0.629 µM | -74.7% | -90.8% | -37.8% | 4.37 µM | 0.518 µM | -22.3% | 2.06 µM | 3.75 µM | -79.1% | -0.37% | 1.24 µM | growth at 10 µM [7]: 29.8%; growth at 10 µM (MOLT-4): -42.9%; GI50 (NCI-H23 [10]): 4.57 µM; growth at 10 µM (SN12C [11]): 40.3%; GI50 [12]: 0.663 µM
